This passage reports Activity, Ki and EC50 results from ChEMBL document CHEMBL1139845, “Synthesis and biological evaluation of novel 1-deoxy-1-[6-[((hetero)arylcarbonyl)hydrazino]- 9H-purin-9-yl]-N-ethyl-beta-D-ribofuranuronamide derivatives as useful templates for the development of A2B adenosine receptor agonists” (J Med Chem, 2007).

Assay [1] addresses T1, Adenosine receptor A3 (Homo sapiens) (UniProt P0DMS8).
T1 sequence (whole entry): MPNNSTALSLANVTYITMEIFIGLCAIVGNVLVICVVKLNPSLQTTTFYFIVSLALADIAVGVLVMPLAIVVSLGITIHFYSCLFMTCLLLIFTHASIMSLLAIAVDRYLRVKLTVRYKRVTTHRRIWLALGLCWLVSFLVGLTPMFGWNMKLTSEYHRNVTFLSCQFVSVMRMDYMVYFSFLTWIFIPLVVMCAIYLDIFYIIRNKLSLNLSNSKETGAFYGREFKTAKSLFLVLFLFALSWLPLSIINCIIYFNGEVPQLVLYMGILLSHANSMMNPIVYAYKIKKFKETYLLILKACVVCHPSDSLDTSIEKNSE
Put plainly: (§1) Displacement of [125I]AB-MECA from human adenosine A3 receptor expressed in CHO cells. The format is cell-based. Summed up:
(§2)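 Membranes from CHO cells expressing hA3, 50 µg protein/assay, pretreated with adenosine deaminase. Incubated with [¹²⁵I]AB-MECA in 50 mM Tris-HCl, 10 mM MgCl₂, 1 mM EDTA, pH 7.4, at 6–8 concentrations of test compound, 60 min at 37 °C. Nonspecific binding defined with 1 µM AB-MECA. GF/B filtration. Ki obtained by Cheng–Prusoff. Mean ± SEM of 3–4 experiments in duplicate.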

For a further assay, the target named is T2, Adenosine receptor A3 (Homo sapiens, UniProt P0DMS8).
T2 sequence (P0DMS8 whole entry): T1 sequence (whole entry)
The assay is described as §1. Type of assay: cell-based. A digest of the protocol:
as §2

The next assay has as its target T3, Adenosine receptor A1 (Homo sapiens, UniProt P30542).
T3 sequence (P30542 whole entry): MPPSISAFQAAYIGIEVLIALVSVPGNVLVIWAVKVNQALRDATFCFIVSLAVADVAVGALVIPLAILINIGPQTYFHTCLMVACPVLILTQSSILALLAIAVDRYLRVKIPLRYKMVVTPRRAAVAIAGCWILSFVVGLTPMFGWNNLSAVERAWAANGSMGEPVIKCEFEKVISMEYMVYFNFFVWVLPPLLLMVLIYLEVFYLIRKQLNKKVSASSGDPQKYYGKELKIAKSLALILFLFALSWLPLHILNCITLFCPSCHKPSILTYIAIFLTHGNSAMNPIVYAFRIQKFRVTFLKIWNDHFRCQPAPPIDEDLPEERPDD
The assay is described as follows: (§3) Displacement of [3H]CHA from human adenosine A1 receptor expressed in CHO cells. The format is cell-based. A digest of the protocol: (§4)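 Membranes from hA1 CHO cells, 50 µg protein/assay, pretreated with adenosine deaminase. Incubated with 1 nM [³H]CHA in 50 mM Tris-HCl pH 7.4 at 6–8 concentrations, 150 min at 25 °C. Nonspecific binding defined with 10 µM CHA. GF/B filtration and scintillation counting. Ki obtained by Cheng–Prusoff. Mean ± SEM of 3–4 experiments in duplicate.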

For assay [2], the target named is T4, Adenosine receptor A2b (Homo sapiens) (UniProt P29275).
T4 sequence (whole entry): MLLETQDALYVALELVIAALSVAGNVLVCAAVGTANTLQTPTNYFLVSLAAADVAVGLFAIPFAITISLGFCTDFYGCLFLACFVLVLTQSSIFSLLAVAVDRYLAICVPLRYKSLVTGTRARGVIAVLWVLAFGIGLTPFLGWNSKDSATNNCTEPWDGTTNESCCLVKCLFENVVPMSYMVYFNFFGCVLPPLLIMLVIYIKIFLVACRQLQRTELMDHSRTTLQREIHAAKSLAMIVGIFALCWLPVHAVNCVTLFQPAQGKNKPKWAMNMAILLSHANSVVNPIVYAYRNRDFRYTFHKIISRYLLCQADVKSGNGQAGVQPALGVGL
Put plainly: (§5) Activity at human adenosine A2B receptor expressed in CHO cells assessed as stimulation of cAMP levels. The format is functional, cell-based. Also noted: concentration or dose not given beside the values. Summed up: (§6)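 Whole CHO cells transfected with human A2B (1 × 10⁶ cells/assay), preincubated 10 min at 37 °C with adenosine deaminase 2 IU/mL and Ro 20-1724 as PDE inhibitor. Ligands (1 nM to 10 µM) were then added for 5 min. Stopped with cold 6% TCA and ether-extracted. cAMP measured by competition binding to bovine adrenal binding protein with [³H]cAMP. Mean ± SEM of 3–4 experiments in duplicate.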

The next assay has as its target Adenosine receptor A2a (Homo sapiens, UniProt P29274). The assay is described as follows: Displacement of [3H]CGS-21680 from human adenosine A2A receptor expressed in CHO cells. The format is cell-based.
Assay [3] has as its target T5, Adenosine receptor A1 (Homo sapiens) (UniProt P30542).
T5 sequence (whole entry): T3 sequence (P30542 whole entry)
The description is as §3. The format is cell-based. Summed up: as §4

The next assay addresses T6, Adenosine receptor A2b (Homo sapiens, UniProt P29275).
T6 sequence (P29275 whole entry): T4 sequence (whole entry)
Described as §5. Type of assay: functional, cell-based. Summed up:
as §6

pEC50, pKi: −log10 of the molar value.

Sequence of Adenosine receptor A2a (P29274 whole entry): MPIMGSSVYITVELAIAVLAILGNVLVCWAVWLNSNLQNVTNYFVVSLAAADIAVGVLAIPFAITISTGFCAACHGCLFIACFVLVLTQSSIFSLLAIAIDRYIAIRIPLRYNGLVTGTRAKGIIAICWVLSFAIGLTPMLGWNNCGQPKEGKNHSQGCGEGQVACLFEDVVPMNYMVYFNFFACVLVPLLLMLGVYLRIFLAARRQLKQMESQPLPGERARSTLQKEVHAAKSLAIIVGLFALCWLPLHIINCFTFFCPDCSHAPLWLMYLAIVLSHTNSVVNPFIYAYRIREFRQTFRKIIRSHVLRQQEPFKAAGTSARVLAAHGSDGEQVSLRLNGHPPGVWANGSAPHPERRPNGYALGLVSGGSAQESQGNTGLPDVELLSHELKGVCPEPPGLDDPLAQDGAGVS

By pKi is commonly meant the negative decadic logarithm of the Ki, by convention in mol/L. Turning to `CCNC(=O)[C@H]1O[C@@H](n2cnc3c(NNC(=O)c4ccco4)ncnc32)[C@H](O)[C@@H]1O`, the results for the Activity in assay [1] and in assay [2] (filed as agonist) were 23% and “Agonist”, respectively. In addition, the results for the pKi at Adenosine receptor A3, on Adenosine receptor A1 and at Adenosine receptor A2a were less than 5.30, 5.98 and 5.81, respectively.
For orientation: pEC50 means the negative decadic logarithm of the EC50, by convention in mol/L. As to `CCNC(=O)[C@H]1O[C@@H](n2cnc3c(NNC(=O)c4nc([N+](=O)[O-])cn4C)ncnc32)[C@H](O)[C@@H]1O`, the Activity was 11% in assay [1], 7% in assay [3], 14% in assay [2] and 12% at Adenosine receptor A2a. Besides, the pKi on Adenosine receptor A3, at Adenosine receptor A1 and at Adenosine receptor A2a was less than 5.30 in each case. Moreover, the pEC50 on Adenosine receptor A2b is less than 5.30.
`CCNC(=O)[C@H]1O[C@@H](n2cnc3c(NNC(=O)c4cc(C)on4)nc(Cl)nc32)[C@H](O)[C@@H]1O`: the Activity was 16% in assay [1], 7% in assay [3], 21% in assay [2] and 3% at Adenosine receptor A2a. The negative logarithm of the Ki (pKi) on Adenosine receptor A3, on Adenosine receptor A1 and at Adenosine receptor A2a was less than 5.30 throughout. The pEC50 at Adenosine receptor A2b was less than 5.30.
On to `CCNC(=O)[C@H]1O[C@@H](n2cnc3c(NNC(=O)c4ccccc4)ncnc32)[C@H](O)[C@@H]1O`, for which the Activity is 8% in assay [1], 35% in assay [3], 10% in assay [2] and 18% on Adenosine receptor A2a. In addition, the pKi on Adenosine receptor A3, at Adenosine receptor A1 and at Adenosine receptor A2a was less than 5.30 each time. In addition, on Adenosine receptor A2b, the pEC50 is less than 5.30.
`CCNC(=O)[C@H]1O[C@@H](n2cnc3c(NNC(=O)c4ccc(Br)o4)ncnc32)[C@H](O)[C@@H]1O` displayed an Activity in assay [1] of 13%. In addition, the pKi at Adenosine receptor A3 was less than 5.30; at Adenosine receptor A1 it was 6.11; on Adenosine receptor A2a it was 5.92. In addition, on Adenosine receptor A2b, the negative logarithm of the EC50 (pEC50) is 6.43.
As to `CCNC(=O)[C@H]1O[C@@H](n2cnc3c(NNC(=O)c4cccs4)nc(Cl)nc32)[C@H](O)[C@@H]1O`, in assay [1], the Activity amounted to 12%. The pKi at Adenosine receptor A3 was less than 5.30; on Adenosine receptor A2a, 5.77.
`CCNC(=O)[C@H]1O[C@@H](n2cnc3c(NNC(=O)c4ccc(C)s4)ncnc32)[C@H](O)[C@@H]1O`: the Activity in assay [1] was determined as 19%. Further, the negative-log Ki (pKi) was less than 5.30 on Adenosine receptor A3, 5.96 at Adenosine receptor A1 and 5.68 on Adenosine receptor A2a.
In assay [1], `CCNC(=O)[C@H]1O[C@@H](n2cnc3c(NNC(=O)c4ccsc4)nc(Cl)nc32)[C@H](O)[C@@H]1O` had an Activity of 18%. Further, the values for the pKi on Adenosine receptor A3 and at Adenosine receptor A2a were less than 5.30 and 5.48, respectively.
Regarding `CCNC(=O)[C@H]1O[C@@H](n2cnc3c(NNC(=O)c4ccc(C)s4)nc(Cl)nc32)[C@H](O)[C@@H]1O`, the Activity in assay [1] is 17%. The pKi on Adenosine receptor A3 is less than 5.30; on Adenosine receptor A1, 5.59; at Adenosine receptor A2a it was 5.39.
`CCNC(=O)[C@H]1O[C@@H](n2cnc3c(NNC(=O)c4ccc[nH]4)nc(Cl)nc32)[C@H](O)[C@@H]1O` yielded an Activity in assay [1] of 11%. Further, the pKi is less than 5.30 at Adenosine receptor A3 and 5.49 on Adenosine receptor A2a.
`CCNC(=O)[C@H]1O[C@@H](n2cnc3c(NNC(=O)c4ccco4)nc(Cl)nc32)[C@H](O)[C@@H]1O` gave an Activity in assay [1] of 26%. The negative-log Ki (pKi) at Adenosine receptor A3 was less than 5.30; at Adenosine receptor A1, 5.46; at Adenosine receptor A2a, 5.31.
For the compound `CCNC(=O)[C@H]1O[C@@H](n2cnc3c(NNC(=O)c4ccc(Cl)cc4)ncnc32)[C@H](O)[C@@H]1O`, the Activity in assay [1] stood at 20%; in assay [3], 5%; in assay [2], 6%; at Adenosine receptor A2a it was 8%. The pKi on Adenosine receptor A3, on Adenosine receptor A1 and on Adenosine receptor A2a was less than 5.30 in each case. Moreover, at Adenosine receptor A2b, the pEC50 is less than 5.30.
In turn, `CCNC(=O)[C@H]1O[C@@H](n2cnc3c(NNC(=O)c4sccc4C)nc(Cl)nc32)[C@H](O)[C@@H]1O` yielded an Activity in assay [1] of 9%. Also, the pKi at Adenosine receptor A3 was less than 5.30; at Adenosine receptor A1, 5.80; on Adenosine receptor A2a it was 5.42.
For the compound `CCNC(=O)[C@H]1O[C@@H](n2cnc3c(NNC(=O)c4ccccc4)nc(Cl)nc32)[C@H](O)[C@@H]1O`, the Activity in assay [1] was determined as 45%; in assay [3], 37%; in assay [2] it was 5%; on Adenosine receptor A2a, 40%. Also, the pKi on Adenosine receptor A3, at Adenosine receptor A1 and on Adenosine receptor A2a was less than 5.30 in each case. The pEC50 at Adenosine receptor A2b is less than 5.30.
For the compound `CCNC(=O)[C@H]1O[C@@H](n2cnc3c(NNC(=O)Cc4cccs4)nc(Cl)nc32)[C@H](O)[C@@H]1O`, the pKi on Adenosine receptor A3 was 7.60.
`CCNC(=O)[C@H]1O[C@@H](n2cnc3c(NNC(=O)c4ccc(C)o4)ncnc32)[C@H](O)[C@@H]1O` came in with an Activity in assay [1] of 15%. Moreover, the pKi was less than 5.30 at Adenosine receptor A3 and 5.80 on Adenosine receptor A2a.
Consider `CCNC(=O)[C@H]1O[C@@H](n2cnc3c(NNC(=O)c4cc(-c5ccccc5)on4)nc(Cl)nc32)[C@H](O)[C@@H]1O`, for which the Activity in assay [1] stood at 15%; in assay [3] it was 5%; in assay [2] it was 24%; at Adenosine receptor A2a it was 2%. Further, the negative logarithm of the Ki (pKi) at Adenosine receptor A3, at Adenosine receptor A1 and at Adenosine receptor A2a was less than 5.30 each time. Besides, the pEC50 at Adenosine receptor A2b is less than 5.30.
As to `CCNC(=O)[C@H]1O[C@@H](n2cnc3c(NNC(=O)c4cccnc4)ncnc32)[C@H](O)[C@@H]1O`, the Activity in assay [1] was found to be 17%; in assay [3] it was 11%; in assay [2] it was 9%; at Adenosine receptor A2a it was 7%. In addition, the pKi at Adenosine receptor A3, at Adenosine receptor A1 and at Adenosine receptor A2a was less than 5.30 in each case. The pEC50 at Adenosine receptor A2b is less than 5.30.
